Bioassay records from PubChem.
MrgX1 allo act – positive allosteric modulators of MrgX1, primary screen, HEK293 cells, Fluo-4 calcium flux; AID 588675, 2011; B-score at 10 µM; Mas-related G-protein coupled receptor member X1 (Homo sapiens), Q96LB2; FDSS; hits give high values; 310,000 compounds, 0.63% hits;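 active = plate-corrected calcium response at least 3 library SD above typical, normal starting fluorescence, not activating the receptor alone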;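 note: compound read alongside a low EC10 to EC30 dose of BAM8-22 agonist; peak minus trough fluorescence over baseline measured at the second addition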
Target sequence (Q96LB2 whole entry, looked up): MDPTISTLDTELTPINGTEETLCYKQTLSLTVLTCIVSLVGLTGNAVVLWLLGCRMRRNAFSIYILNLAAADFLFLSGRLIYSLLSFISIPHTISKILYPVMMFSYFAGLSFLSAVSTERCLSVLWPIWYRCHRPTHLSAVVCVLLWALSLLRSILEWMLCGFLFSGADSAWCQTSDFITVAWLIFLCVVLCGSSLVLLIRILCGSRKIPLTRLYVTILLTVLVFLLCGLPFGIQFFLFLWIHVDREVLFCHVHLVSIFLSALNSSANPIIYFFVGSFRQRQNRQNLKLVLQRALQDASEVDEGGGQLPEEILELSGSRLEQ
RGS4 inh – RGS4 inhibitors, primary screen, cell-based, HEK293 M3R inducible RGS4, calcium flux; Fluo-4 calcium flux; hits give high values; triggered by carbachol at its EC20; AID 463165, 2010; B-score at 10 µM; 310,000 compounds, 0.45% hits; Regulator of G-protein signaling 4 (Homo sapiens), P49798;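 active = B-score, a plate-corrected calcium signal, over three deviations above library mean, with baseline fluorescence within five deviations of library mean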;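 note: RGS4 expression induced by doxycycline in cells with stable M3 receptor; B-score is computed from the integrated fluorescence ratio over baseline after carbachol; higher B-score means a larger calcium signal and so more RGS4 inhibition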
Target sequence (P49798 whole entry, looked up): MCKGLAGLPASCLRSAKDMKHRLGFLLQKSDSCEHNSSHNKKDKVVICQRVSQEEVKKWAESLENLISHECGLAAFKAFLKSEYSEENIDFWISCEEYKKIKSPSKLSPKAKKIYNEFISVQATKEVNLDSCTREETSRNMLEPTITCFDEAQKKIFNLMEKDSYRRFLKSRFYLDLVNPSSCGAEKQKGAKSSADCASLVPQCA
MrgX1 agonist – agonists of human MrgX1 receptor, primary screen, HEK293 cells, Fluo-4 calcium flux; B-score at 10 µM; Mas-related G-protein coupled receptor member X1 (Homo sapiens), Q96LB2; 310,000 compounds, 0.44% hits; Fluo-4 calcium fluorescence, agonist mode; hits give high values;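 active = calcium response B-score plate-corrected fluorescence ratio at least 3 library SD, with starting fluorescence B-score inside 5 SD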
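times = overnight plating, then 30 min 37 °C plus 30 min room-temperature dye loading | assay system = stable human MrgX1 HEK293 cell line | input = fifteen thousand cells per well | signal = kinetic calcium dye fluorescence, Fluo-4 NW | dosing = compound delivered in addition one of three | read-out = B-scored fluorescence response ratio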
MrgX1 antagonist – antagonists of human MrgX1 receptor, primary screen, HEK293 cells, Fluo-4 calcium flux | BAM8-22 antagonism; hits give low values | B-score at 10 µM | 310,000 compounds, 1.3% hits;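 active = calcium-response B-score plate-corrected more than 3 library SD below zero, starting fluorescence within 5 deviations, no agonist response on first addition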;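 note: peak minus trough fluorescence over baseline after final BAM8-22 challenge near maximal dose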
RGS4 act – RGS4 potentiators or activators, primary screen, cell-based, HEK293 M3R inducible RGS4, calcium flux; carbachol calcium flux Fluo4; hits give low values; B-score at 10 µM; 310,000 compounds, 0.92% hits; AID 463111, 2010;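 active = B-score of the integrated calcium signal more than 4 SD below the library mean, with starting fluorescence not abnormally high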;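 note: negative B-score means reduced calcium response which marks RGS4 activation or potentiation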
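Detection: kinetic calcium fluorescence imaging with Fluo4-AM dye, 2 µM / Material: HEK293 cells with stable M3R and inducible RGS4 / Schedule: recording 10 s baseline at 1 Hz, 100 s post-agonist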
MrgX1 antag conf – MrgX1 receptor antagonists, duplicate retest, confirmation, HEK293 cells, Fluo-4 calcium flux | remaining BAM8-22 calcium response % of control (hits give low values), % at 10 µM | 2,300 compounds, 19% hits | shares compounds with MrgX1 antagonist | BAM8-22 calcium flux; hits give low values | AID 602420, 2012;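 active = remaining agonist calcium response no higher than 100% minus 3 SD of agonist-only control wells, with starting fluorescence near control levels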;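 note: agonist BAM8-22 given at a near maximal EC90 to ECmax level; peak minus minimum fluorescence divided by baseline after agonist addition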
HEK293 Ca flux – nonspecific calcium signal in parental HEK293, confirmation, counter-screen for MrgX1 antagonist project, parental HEK293 cells, Fluo-4 calcium flux; shares compounds with MrgX1 antagonist; Fluo-4 calcium fluorescence, FDSS; fluorescence ratio F(max-min)/F0 at 10 µM; 4,000 compounds, 2% hits;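 active = duplicate-averaged calcium fluorescence ratio at least three times the standard deviation of buffer wells, a nonspecific response in parental cells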
HEK293 Ca counter – calcium response in parental HEK293 cells, primary screen, counter-screen for MrgX1 allosteric activator project, cell-based, Fluo-4 calcium flux, duplicate | fluorescence ratio F(max-min)/F0 at 10 µM | 4,000 compounds, 0.4% hits | shares compounds with MrgX1 antagonist | Fluo-4 fluorescence ratio; hits give high values;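 active = calcium fluorescence ratio, averaged over duplicates, at least 3 SD of the buffer-well ratio, meaning a nonspecific response in receptor-free cells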;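 note: untransfected parental HEK293 lacking MrgX1 used as counterscreen for MrgX1 allosteric activators; fluorescence change taken during the second addition on a kinetic imager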
HEK293 Ca cntr2 – calcium response in parental HEK293 cells, primary screen, counter-screen for MrgX1 agonist project, cell-based, Fluo-4 calcium flux, duplicate, agonist mode; 4,000 compounds, 8.7% hits; fluorescence ratio F(max-min)/F0 at 10 µM; Fluo-4 calcium fluorescence (FDSS); hits give high values; shares compounds with MrgX1 antagonist; AID 624115, 2012;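 active = calcium fluorescence ratio at least three times the spread of buffer wells, meaning a non-specific response in parental cells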
* = called active by the depositor; i = inactive; / = no result given. Compounds with a hit are over-represented: about 3.5% of the library has one in this group of screens.

SMILES	MrgX1 allo act	RGS4 inh	MrgX1 agonist	MrgX1 antagonist	RGS4 act	MrgX1 antag conf	HEK293 Ca flux	HEK293 Ca counter	HEK293 Ca cntr2
O=C1CCSc2ccc(Cl)cc2N1Cc1ccccc1	i	i	i	-4.6*	i	75%*	i	i	i
O=C(C[n+]1cc(-c2ccccc2)n2c1CCC2)N1c2ccccc2Sc2ccccc21	i	i	i	i	i	/	/	/	/
Cc1c(C(=O)N2C[C@@H](C)O[C@@H](C)C2)oc2c(F)cccc12	i	i	i	i	i	/	/	/	/
Cc1cc(S(=O)(=O)NCc2ccccc2)ccc1OCC(=O)N1CCCC1	i	i	i	i	i	/	/	/	/
CCOC(=O)c1nn(-c2sc(C(=O)OC)c(C)c2C(=O)OC)cc1O	i	i	i	-6.8*	i	62%*	i	i	i
Clc1ccccc1Cn1nnc2c(Nc3ccccc3)ncnc21	i	i	i	i	i	/	/	/	/
CCOC(=O)c1nn(-c2cc(C(=O)OC)cc(C(=O)OC)c2)cc1O	i	i	i	i	i	/	/	/	/
O=C(CN1C(=O)NC2(CCCCC2)C1=O)N1CCN(S(=O)(=O)c2ccccc2)CC1	i	i	i	-5.5*	i	i	i	i	i
COc1ccc(N(CC(=O)N2CCC(C(N)=O)CC2)S(=O)(=O)c2ccccc2)cc1	i	i	i	i	i	/	/	/	/
O=S(=O)(c1ccccc1)c1cnc(-c2ccccc2)nc1N1CCCC1	i	i	i	i	i	/	/	/	/
COC(=O)c1ccc(C(=O)OC)c(NC(=S)N2CCC(C(N)=O)CC2)c1	i	i	i	i	i	/	/	/	/
Cc1cccc(CSC(=N)N)c1	i	i	i	i	i	/	/	/	/
COC(=O)c1cccc(NC(=O)CSc2nc3cccnc3n2C)c1	i	/	i	-4.8*	/	74%*	i	i	i
COc1ccc(NC(=O)COc2ccc3c(C)cc(=O)oc3c2)cc1S(=O)(=O)N1CCCCC1	i	i	i	i	i	/	/	/	/
O=C(NCc1n[nH]c(=O)c2ccccc12)C1CC(=O)N(c2ccccc2)C1 (stereo not given)	i	i	i	i	i	/	/	/	/
COc1cccc(/C=C/C(=O)c2cccc([N+](=O)[O-])c2)c1OC	i	i	i	i	i	/	/	/	/
O=C(Nc1cccc(Cl)c1)Nc1cccc(Cl)c1	i	i	i	i	i	/	/	/	/
O=C(NCCS(=O)(=O)NC1CCCC1)c1ccc(F)cc1	i	i	i	-4.9*	i	i	i	i	i
Cc1nn(-c2nnc(NC3CCCCC3)nn2)c(C)c1Br	i	i	i	-4.5*	i	i	i	i	i
O=C(Nc1ccc(OC(F)(F)F)cc1)Oc1ccccc1N1CCCCC1	i	i	i	-5.4*	i	i	i	i	i
CCC1(c2ccc(F)cc2)NC(=O)N(CC(=O)N2CCN(S(=O)(=O)c3ccc(C)cc3)CC2)C1=O (stereo not given)	i	i	i	i	i	/	/	/	/
O=C(COc1ccc2ccccc2c1Br)Nc1ncn[nH]1	i	i	i	-4.5*	i	i	i	i	i
CCCCNC(=S)N(CCN(C)C)Cc1cc2cc3c(cc2[nH]c1=O)OCCO3	i	i	i	i	i	/	/	/	/
Cc1ccc(O)c(NC(=S)NC(=O)Cc2ccc(Cl)cc2)c1	i	i	i	-24*	-7.5*	27%*	i	i	i
CCOc1ccc(C(=O)n2cc(C(=O)OC)c3ccccc32)cc1OCC	i	i	i	i	i	/	/	/	/
SMILES	MrgX1 allo act	RGS4 inh	MrgX1 agonist	MrgX1 antagonist	RGS4 act	MrgX1 antag conf	HEK293 Ca flux	HEK293 Ca counter	HEK293 Ca cntr2
O=C(NC1CC1)c1cc2c(s1)-c1ccccc1OC2	i	i	i	-5.2*	i	i	i	i	i
Cc1cccnc1CCNC(=O)c1ccc(OC2CCN(Cc3ccccn3)CC2)cc1	i	i	i	-10*	i	i	i	i	i
CN(CCN1CCOCC1)C(=O)CC1C(=O)NCCN1Cc1ccccc1F (stereo not given)	i	i	i	-8.6*	i	i	i	i	i
COc1ccc(-c2csc3ncnc(N4CCN(S(=O)(=O)c5ccc(Cl)s5)CC4)c23)cc1	i	i	i	i	i	/	/	/	/
O=C1c2ccncc2C(=O)N1CO	i	i	i	-5*	i	85%*	i	i	i
COCc1cc(=O)[nH]c(=S)[nH]1	i	i	i	-7.1*	i	i	i	i	i
O=C1c2ccccc2C(Nc2ccc(S(=O)(=O)N3CCCCC3)cc2)N1Cc1ccco1 (stereo not given)	i	i	i	-7.9*	i	i	i	i	i
CCOc1ccccc1N1CC(C(=O)Nc2c(C)n(C)n(-c3ccccc3)c2=O)CC1=O (stereo not given)	i	i	i	i	i	/	/	/	/
